Values after ≈ are worked out from the molar mass of the structure shown. Residues, ends and D or L forms follow the SMILES beside them. *: point of attachment. βNA = c1ccc2cc(N*)ccc2c1
Tests used:
Assay type in all cases: functional
Klebsiella aerogenes [1] = assay: Antimicrobial activity against Enterobacter aerogenes EA289 after 18 hrs by rapid INT colorimetric assay in presence of efflux pump inhibitor phenylalanine arginine; settings: EA289, 18 h
Klebsiella aerogenes [2] = assay: Antimicrobial activity against Enterobacter aerogenes EA294 after 18 hrs by rapid INT colorimetric assay; settings: EA294, 18 h
How it was run: (§1)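 Strains precultured overnight on Mueller-Hinton agar. Samples dissolved in DMSO-MHB, serially diluted twofold in MHB, inoculum 1.5 × 10^6 CFU/ml in MHB added; 37°C, 18 h; final DMSO <2.5%. 0.2 mg/ml INT then added, 30 min at 37°C. MIC = lowest concentration preventing yellow-to-pink reduction, i.e. complete growth inhibition.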

Escherichia coli [3] = assay: Antimicrobial activity against Escherichia coli AG100A after 18 hrs by rapid INT colorimetric assay; how it was run: as §1
Klebsiella pneumoniae [4] = assay: Antimicrobial activity against Klebsiella pneumoniae ATCC 11296 after 18 hrs by rapid INT colorimetric assay in presence of efflux pump inhibitor phenylalanine arginine; settings: ATCC 11296, 18 h
Escherichia coli [5] = assay: Antimicrobial activity against Escherichia coli ATCC 8739 after 18 hrs by rapid INT colorimetric assay; settings: ATCC 8739, 18 h; how it was run: as §1
Escherichia coli [6] = assay: Antimicrobial activity against tetracycline-resistant Escherichia coli AG102 after 18 hrs by rapid INT colorimetric assay; settings: AG102, 18 h; how it was run: as §1
Klebsiella aerogenes [7] = assay: Antimicrobial activity against Enterobacter aerogenes EA5 after 18 hrs by rapid INT colorimetric assay; settings: EA5, 18 h
How it was run: (§2)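 Strains precultured overnight on Mueller-Hinton agar. Sample dissolved in DMSO-MHB, twofold serial dilutions in MHB, inoculum 1.5 × 10^6 CFU/ml; final DMSO below 2.5%. Incubated 37°C 18 h, then 0.2 mg/ml INT added, 30 min at 37°C. MIC = lowest concentration preventing yellow-to-pink change (complete growth inhibition). DMSO-only wells as negative control.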

Pseudomonas aeruginosa [8] = assay: Antimicrobial activity against Pseudomonas aeruginosa PA124 after 18 hrs by rapid INT colorimetric assay in presence of efflux pump inhibitor phenylalanine arginine; settings: PA124, 18 h
Escherichia coli [9] = assay: Antimicrobial activity against tetracycline-resistant Escherichia coli AG100A after 18 hrs by rapid INT colorimetric assay; how it was run: as §1
Klebsiella pneumoniae [10] = assay: Antimicrobial activity against Klebsiella pneumoniae KP63 after 18 hrs by rapid INT colorimetric assay; settings: KP63, 18 h; how it was run: as §2
Klebsiella aerogenes [11] = assay: Antimicrobial activity against Enterobacter aerogenes EA-CM64 after 18 hrs by rapid INT colorimetric assay; settings: EA-CM64, 18 h; how it was run: as §1
Klebsiella aerogenes [12] = assay: Antimicrobial activity against Enterobacter aerogenes EA294 after 18 hrs by rapid INT colorimetric assay in presence of efflux pump inhibitor phenylalanine arginine; settings: EA294, 18 h
Enterobacter cloacae [13] = assay: Antimicrobial activity against Enterobacter cloacae Ec07769 after 18 hrs by rapid INT colorimetric assay; settings: Ec07769, 18 h; how it was run: as §2
Enterobacter cloacae [14] = assay: Antimicrobial activity against Enterobacter cloacae Ec1194 after 18 hrs by rapid INT colorimetric assay in presence of efflux pump inhibitor phenylalanine arginine; settings: Ec1194, 18 h
How it was run: (§3)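 Broth microdilution MIC in Mueller-Hinton broth with PAßN at a final 20 μg/ml throughout. Twofold dilutions of sample from DMSO-MHB stock; inoculum 1.5 × 10^6 CFU/ml; 18 h at 37°C, final DMSO <2.5%. Growth read by INT (0.2 mg/ml, 30 min, 37°C). MIC taken as lowest concentration with no pink colour.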

Escherichia coli [15] = assay: Antimicrobial activity against Escherichia coli ATCC 10536 after 18 hrs by rapid INT colorimetric assay; settings: ATCC 10536, 18 h; how it was run: as §2
Klebsiella aerogenes [16] = assay: Antimicrobial activity against Enterobacter aerogenes EA3 after 18 hrs by rapid INT colorimetric assay; settings: EA3, 18 h; how it was run: as §2
Pseudomonas aeruginosa [17] = assay: Antimicrobial activity against Pseudomonas aeruginosa PA124 after 18 hrs by rapid INT colorimetric assay; settings: PA124, 18 h; how it was run: as §1
Klebsiella aerogenes [18] = assay: Antimicrobial activity against Enterobacter aerogenes EA3 after 18 hrs by rapid INT colorimetric assay in presence of efflux pump inhibitor phenylalanine arginine; settings: EA3, 18 h
Escherichia coli [19] = assay: Antimicrobial activity against tetracycline-resistant Escherichia coli AG102 after 18 hrs by rapid INT colorimetric assay in presence of efflux pump inhibitor phenylalanine arginine; settings: AG102, 18 h; how it was run: as §3
Klebsiella pneumoniae [20] = assay: Antimicrobial activity against Klebsiella pneumoniae KP63 after 18 hrs by rapid INT colorimetric assay in presence of efflux pump inhibitor phenylalanine arginine; settings: KP63, 18 h
Klebsiella aerogenes [21] = assay: Antimicrobial activity against Enterobacter aerogenes EA-CM64 after 18 hrs by rapid INT colorimetric assay in presence of efflux pump inhibitor phenylalanine arginine; settings: EA-CM64, 18 h
Escherichia coli [22] = assay: Antimicrobial activity against Escherichia coli AG100A after 18 hrs by rapid INT colorimetric assay in presence of efflux pump inhibitor phenylalanine arginine
Enterobacter cloacae [23] = assay: Antimicrobial activity against Enterobacter cloacae Ec07769 after 18 hrs by rapid INT colorimetric assay in presence of efflux pump inhibitor phenylalanine arginine; settings: Ec07769, 18 h
Escherichia coli [24] = assay: Antimicrobial activity against Escherichia coli ATCC 8739 after 18 hrs by rapid INT colorimetric assay in presence of efflux pump inhibitor phenylalanine arginine; settings: ATCC 8739, 18 h; how it was run: as §3
Klebsiella aerogenes [25] = assay: Antimicrobial activity against Enterobacter aerogenes EA27 after 18 hrs by rapid INT colorimetric assay; settings: EA27, 18 h; how it was run: as §2
Klebsiella pneumoniae [26] = assay: Antimicrobial activity against Klebsiella pneumoniae ATCC 11296 after 18 hrs by rapid INT colorimetric assay; settings: ATCC 11296, 18 h; how it was run: as §1
Klebsiella aerogenes [27] = assay: Antimicrobial activity against Enterobacter aerogenes EA5 after 18 hrs by rapid INT colorimetric assay in presence of efflux pump inhibitor phenylalanine arginine; settings: EA5, 18 h
Escherichia coli [28] = assay: Antimicrobial activity against Escherichia coli AG100 after 18 hrs by rapid INT colorimetric assay; settings: AG100, 18 h; how it was run: as §1
Escherichia coli [29] = assay: Antimicrobial activity against Escherichia coli AG100 after 18 hrs by rapid INT colorimetric assay in presence of efflux pump inhibitor phenylalanine arginine; settings: AG100, 18 h
Klebsiella aerogenes [30] = assay: Antimicrobial activity against Enterobacter aerogenes ATCC 13048 after 18 hrs by rapid INT colorimetric assay in presence of efflux pump inhibitor phenylalanine arginine; settings: ATCC 13048, 18 h
Pseudomonas aeruginosa [31] = assay: Antimicrobial activity against Pseudomonas aeruginosa PAO1 after 18 hrs by rapid INT colorimetric assay; settings: PAO1, 18 h; how it was run: as §1
Enterobacter cloacae [32] = assay: Antimicrobial activity against Enterobacter cloacae Ec1194 after 18 hrs by rapid INT colorimetric assay; settings: Ec1194, 18 h; how it was run: as §2
Escherichia coli [33] = assay: Antimicrobial activity against Escherichia coli ATCC 10536 after 18 hrs by rapid INT colorimetric assay in presence of efflux pump inhibitor phenylalanine arginine beta-naphthylamide; settings: ATCC 10536, 18 h; how it was run: as §3
Klebsiella aerogenes [34] = assay: Antimicrobial activity against Enterobacter aerogenes EA298 after 18 hrs by rapid INT colorimetric assay in presence of efflux pump inhibitor phenylalanine arginine; settings: EA298, 18 h
Klebsiella aerogenes [35] = assay: Antimicrobial activity against Enterobacter aerogenes EA289 after 18 hrs by rapid INT colorimetric assay; settings: EA289, 18 h; how it was run: as §2
Klebsiella aerogenes [36] = assay: Antimicrobial activity against Enterobacter aerogenes EA298 after 18 hrs by rapid INT colorimetric assay; settings: EA298, 18 h; how it was run: as §1
Klebsiella pneumoniae [37] = assay: Antimicrobial activity against Klebsiella pneumoniae KP55 after 18 hrs by rapid INT colorimetric assay in presence of efflux pump inhibitor phenylalanine arginine; settings: KP55, 18 h
Klebsiella aerogenes [38] = assay: Antimicrobial activity against Enterobacter aerogenes ATCC 13048 after 18 hrs by rapid INT colorimetric assay; settings: ATCC 13048, 18 h; how it was run: as §2
Klebsiella pneumoniae [39] = assay: Antimicrobial activity against Klebsiella pneumoniae KP55 after 18 hrs by rapid INT colorimetric assay; settings: KP55, 18 h; how it was run: as §2
Escherichia coli [40] = assay: Antimicrobial activity against tetracycline-resistant Escherichia coli AG100A after 18 hrs by rapid INT colorimetric assay in presence of efflux pump inhibitor phenylalanine arginine; how it was run: as §3
Klebsiella aerogenes [41] = assay: Antimicrobial activity against Enterobacter aerogenes EA27 after 18 hrs by rapid INT colorimetric assay in presence of efflux pump inhibitor phenylalanine arginine; settings: EA27, 18 h
Pseudomonas aeruginosa [42] = assay: Antimicrobial activity against Pseudomonas aeruginosa PAO1 after 18 hrs by rapid INT colorimetric assay in presence of efflux pump inhibitor phenylalanine arginine; settings: PAO1, 18 h

Compound: CC(C)=CCc1c(O)ccc(C(=O)/C=C/c2ccc(O)cc2)c1O [ISOBAVACHALCONE]
- MIC (Klebsiella aerogenes [1]): 16 µg/mL
- MIC (Klebsiella aerogenes [2]): 32 µg/mL (≈ 98.7 µM)
- MIC (Escherichia coli [3]): 16 µg/mL (≈ 49.3 µM)
- MIC (Klebsiella pneumoniae [4]): 4 µg/mL
- MIC (Escherichia coli [5]): 256 µg/mL (≈ 789 µM)
- MIC (Escherichia coli [6]): 64 µg/mL (≈ 197 µM)
- MIC (Klebsiella aerogenes [7]): 64 µg/mL (≈ 197 µM)
- MIC (Pseudomonas aeruginosa [8]): 4 µg/mL
- MIC (Escherichia coli [9]): 64 µg/mL (≈ 197 µM)
- MIC (Klebsiella pneumoniae [10]): 16 µg/mL (≈ 49.3 µM)
- MIC (Klebsiella aerogenes [11]): > 256 µg/mL
- MIC (Klebsiella aerogenes [12]): 0.5 µg/mL
- MIC (Enterobacter cloacae [13]): 128 µg/mL (≈ 395 µM)
- MIC (Enterobacter cloacae [14]): 1 µg/mL
- MIC (Escherichia coli [15]): 128 µg/mL (≈ 395 µM)
- MIC (Klebsiella aerogenes [16]): 128 µg/mL (≈ 395 µM)
- MIC (Pseudomonas aeruginosa [17]): 64 µg/mL (≈ 197 µM)
- MIC (Klebsiella aerogenes [18]): 32 µg/mL
- MIC (Escherichia coli [19]): 8 µg/mL
- MIC (Klebsiella pneumoniae [20]): 0.5 µg/mL
- MIC (Klebsiella aerogenes [21]): 256 µg/mL
- MIC (Escherichia coli [22]): 0.25 µg/mL
- MIC (Enterobacter cloacae [23]): 8 µg/mL
- MIC (Escherichia coli [24]): 8 µg/mL
- MIC (Klebsiella aerogenes [25]): 256 µg/mL (≈ 789 µM)
- MIC (Klebsiella pneumoniae [26]): 32 µg/mL (≈ 98.7 µM)
- MIC (Klebsiella aerogenes [27]): 16 µg/mL
- MIC (Escherichia coli [28]): 64 µg/mL (≈ 197 µM)
- MIC (Escherichia coli [29]): 0.5 µg/mL
- MIC (Klebsiella aerogenes [30]): 16 µg/mL
- MIC (Pseudomonas aeruginosa [31]): 64 µg/mL (≈ 197 µM)
- MIC (Enterobacter cloacae [32]): 64 µg/mL (≈ 197 µM)
- MIC (Escherichia coli [33]): 2 µg/mL
- MIC (Klebsiella aerogenes [34]): 0.5 µg/mL
- MIC (Klebsiella aerogenes [35]): 256 µg/mL (≈ 789 µM)
- MIC (Klebsiella aerogenes [36]): 8 µg/mL (≈ 24.7 µM)
- MIC (Klebsiella pneumoniae [37]): 4 µg/mL
- MIC (Klebsiella aerogenes [38]): 256 µg/mL (≈ 789 µM)
- MIC (Klebsiella pneumoniae [39]): 32 µg/mL (≈ 98.7 µM)
- MIC (Escherichia coli [40]): 8 µg/mL
- MIC (Klebsiella aerogenes [41]): 8 µg/mL
- MIC (Pseudomonas aeruginosa [42]): 16 µg/mL

Compound: N=C(N)NCCC[C@H](NC(=O)[C@@H](N)Cc1ccccc1)C(=O)Nc1ccc2ccccc2c1 [PABETAN] (H-Phe-Arg-βNA)
- MIC (Klebsiella aerogenes [2]): > 256 µg/mL
- MIC (Escherichia coli [3]): 64 µg/mL (≈ 143 µM)
- MIC (Escherichia coli [5]): > 256 µg/mL
- MIC (Escherichia coli [6]): > 256 µg/mL
- MIC (Klebsiella aerogenes [7]): > 256 µg/mL
- MIC (Escherichia coli [9]): > 256 µg/mL
- MIC (Klebsiella pneumoniae [10]): > 256 µg/mL
- MIC (Klebsiella aerogenes [11]): > 256 µg/mL
- MIC (Enterobacter cloacae [13]): > 256 µg/mL
- MIC (Escherichia coli [15]): > 256 µg/mL
- MIC (Klebsiella aerogenes [16]): > 256 µg/mL
- MIC (Pseudomonas aeruginosa [17]): > 256 µg/mL
- MIC (Klebsiella aerogenes [25]): > 256 µg/mL
- MIC (Klebsiella pneumoniae [26]): 256 µg/mL (≈ 573 µM)
- MIC (Escherichia coli [28]): > 256 µg/mL
- MIC (Pseudomonas aeruginosa [31]): > 256 µg/mL
- MIC (Enterobacter cloacae [32]): > 256 µg/mL
- MIC (Klebsiella aerogenes [35]): > 256 µg/mL
- MIC (Klebsiella aerogenes [36]): > 256 µg/mL
- MIC (Klebsiella aerogenes [38]): > 256 µg/mL
- MIC (Klebsiella pneumoniae [39]): > 256 µg/mL
